Measured values as given in publication PMC9449982 (Molecular Pharmaceutics, 2022).
Converted amounts (≈) assume the structure as drawn. “And” between values parts separate entries of the source, which are not always exact repeats. Equal values may be shown once. Read-outs that look alike come from different tables or passages of the source.

Legend:
[1] = cited from earlier work
[2] = Flux measurements, Franz diffusion cells; format: in vitro ADME
[3] = cited from earlier work; for glass transition temperature (Tg) / Tg, dry: dry
[4] = Particle size determination by dynamic light scattering; format: physicochemical
[5] = Amorphous solubility determination, ultracentrifugation; format: physicochemical; details: phosphate buffer with HPMCAS, pH 6.5, aqueous buffer, kinetic from dmso stock
Procedure, shortened: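 Test compound DMSO stock added to 50 mM pH 6.5 sodium phosphate buffer with 100 μg/mL predissolved HPMCAS, keeping organic solvent below 2% (v/v). Mixture stirred 15 min to form amorphous aggregates, then spun at 35,000 rpm for 30 min. Supernatant diluted 1:1 in mobile phase and quantified by isocratic C18 HPLC at 210 nm. At least triplicate.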

[6] = Wet glass transition temperature; format: physicochemical; details: amorphous drug equilibrated at 97% relative humidity 48 h; DSC onset
Procedure, shortened: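 Amorphous test compound powder was freshly prepared and vacuum-dried overnight at room temperature. Then 5–10 mg in open hermetic pans was held at 97% relative humidity (saturated potassium sulfate) for 48 h. Pans sealed; DSC run 0 to 90 °C at 10 °C/min. Onset glass transition taken as wet Tg. Triplicate.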

## COC(=O)N[C@H](C(=O)N[C@@H](Cc1ccccc1)[C@@H](O)CN(Cc1ccc(-c2ccccn2)cc1)NC(=O)[C@@H](NC(=O)OC)C(C)(C)C)C(C)(C)C [atazanavir]
[1]; basic
  pKa: 4.52,[45] basic
[2]; donor ∼20 μg/mL, 150 rpm, no BSA, 37 °C
  transmembrane flux: 0.023 ± 0.003 μg/(min·cm^2)
[2]; donor ∼20 μg/mL, 300 rpm, no BSA, 37 °C
  transmembrane flux: 0.030 ± 0.003 μg/(min·cm^2)
[2]; donor ∼20 μg/mL, 500 rpm, no BSA, 37 °C
  transmembrane flux: 0.041 ± 0.005 μg/(min·cm^2)
[2]; donor ∼40 μg/mL (amorphous solubility), 300 rpm, no BSA, 37 °C
  transmembrane flux: 0.048 ± 0.012 μg/(min·cm^2)
[2]; donor ∼40 μg/mL, 500 rpm, no BSA, 37 °C
  transmembrane flux: 0.070 ± 0.008 μg/(min·cm^2)
[2]; donor ∼40 μg/mL, 1000 rpm, no BSA, 37 °C
  transmembrane flux: 0.072 ± 0.019 μg/(min·cm^2)
[2]; stirring rates equal to or higher than 300 rpm, no BSA
  donor concentration at which a flux plateau was observed: about 150 μg/mL
[3]
  glass transition temperature (Tg): 104 °C
[3]; water saturated amorphous precipitates
  Tg, wet: 51 °C
[4]; particles from stock 5 mg/mL, 1000 rpm, 37 °C
  Z-average: 193 ± 4 nm
[4]; particles from stock 5 mg/mL, 1000 rpm, 37 °C (193 nm), listed as ATZ
  diffusion coefficient Dp: 3.43 ± 0.07 ×10^–8 cm^2/s
[4]; particles from stock 20 mg/mL, 1000 rpm, 37 °C
  Z-average: 460 ± 23 nm
[4]; particles from stock 20 mg/mL, 1000 rpm, 37 °C (460 nm), listed as ATZ
  diffusion coefficient Dp: 1.44 ± 0.07 ×10^–8 cm^2/s
[5]
  solubility at 15 min: 37.7 ± 3.2 µg/mL (≈ 53.5 µM)

## Clc1ccccc1C(c1ccccc1)(c1ccccc1)n1ccnc1 [clotrimazole]
[1]; basic
  pKa: 5.89,[45] basic
[2]; 150 rpm, 37 °C, 3% BSA
  bulk concentration at which a flux plateau was observed: around 150 μg/mL
[3]
  Tg, dry: 28,[45] NA ^a °C
  glass transition temperature (Tg): 28 °C
[5]
  solubility at 15 min: 7.7 ± 0.3 µg/mL (≈ 22.3 µM)

## Cc1cccc(C)c1OCC(=O)N[C@@H](Cc1ccccc1)[C@@H](O)C[C@H](Cc1ccccc1)NC(=O)[C@H](C(C)C)N1CCCNC1=O [lopinavir]
[1]; no reference printed
  pKa: not dissociated at physiological pHs
[1]; no reference printed, listed as Lopinavir
  pKa: not expected to dissociate within physiological pH ranges
[3]
  Tg, dry: 69 °C
  glass transition temperature (Tg): 69 °C
[6]
  Tg, wet: 42 °C and 42.2 ± 1.8 °C
[4]; particles from stock 5 mg/mL, 1000 rpm, 25 °C
  Z-average: 254 ± 3 nm
[4]; particles from stock 5 mg/mL, 1000 rpm, 25 °C (254 nm), listed as LPV
  diffusion coefficient Dp: 1.94 ± 0.00 ×10^–8 cm^2/s
[4]; particles from stock 12 mg/mL, 300 rpm, 25 °C
  Z-average: 454 ± 10 nm
[4]; particles from stock 12 mg/mL, 300 rpm, 25 °C (454 nm), listed as LPV
  diffusion coefficient Dp: 1.09 ± 0.00 ×10^–8 cm^2/s
[4]; particles from stock 20 mg/mL, 300 rpm, 25 °C
  Z-average: 839 ± 15 nm
[4]; particles from stock 20 mg/mL, 300 rpm, 25 °C (839 nm), listed as LPV
  diffusion coefficient Dp: 0.59 ± 0.01 ×10^–8 cm^2/s
[5]
  solubility at 15 min: 19.3 ± 2 µg/mL (≈ 30.7 µM)
